Results collected from several papers.
Each line is one published result; the experiments were not run side by side.
Organism: Acinetobacter baumannii
Observed: microbial growth

| Structure (SMILES) | technique | strain | time | setting | MIC |
| --- | --- | --- | --- | --- | --- |
| COc1c2c(c(O)c3cc(F)ccc13)C(=O)C1=C(O)[C@]3(O)C(=O)C(C(N)=O)=C(O)[C@@H](N(C)C)[C@@H]3C[C@@H]1C2 | broth dilution | ATCC19606 | – | – | 2 µg/mL |
| N=C(N)c1ccc(OCc2ccc(Br)cc2COc2ccc(C(=N)N)cc2)cc1 | broth dilution | ATCC17978 | – | – | > 200 µg/mL |
| O=C(N[C@H](CO)[C@H](O)c1ccc([N+](=O)[O-])cc1)C(Cl)Cl | – | ATCC19606 | – | – | 250 µg/mL |
| CCn1cc(C(=O)O)c(=O)c2cc(F)c(N3CCNCC3)cc21 | broth dilution | BAA747 | – | – | 16 µM |
| O=C(CCCCCC[P+](c1ccccc1)(c1ccccc1)c1ccccc1)Nc1ccc(O)c(O)c1.[Br-] | broth dilution | ATCC19606 | 18 h | – | > 32 µg/mL |
| CN(C)[C@@H]1C(O)=C(C(N)=O)C(=O)[C@@]2(O)C(O)=C3C(=O)c4c(O)c(N)nc(F)c4C[C@H]3C[C@@H]12.Cl.Cl | broth dilution | ATCC19606 | – | – | 0.5 µg/mL |
| O=C(O)c1ccc(-n2cc(/C=N/Nc3ccccc3F)c(-c3ccc4ccccc4c3)n2)cc1 | – | ATCCBAA1605 | – | – | 25 µg/mL |
| CCCCCCC/C=C/C(=O)N1C(=O)/C(=C(/C)O)C(=O)C1CCCCN (stereo not drawn) | – | ATCC19606 | – | – | > 200 µg/mL |
| O=C(CCCCCCCCCC[P+](c1ccccc1)(c1ccccc1)c1ccccc1)Nc1cc(O)c(O)c(O)c1.[Br-] | broth dilution | ATCC19606 | 18 h | – | > 32 µg/mL |
| CC(C)(O/N=C(\C(=O)N[C@@H]1C(=O)N2C(C(=O)[O-])=C(C[n+]3ccccc3)CS[C@H]12)c1csc(N)n1)C(=O)O | broth dilution | ATCC19606 | – | – | 4 µg/mL |
| NC1CCCCc2c1[nH]c1cc(Cl)c(Cl)cc21 (stereo not drawn) | broth dilution | ATCC19606 | – | – | 8 µg/mL |
| CC(C)Oc1c(NC(=O)c2ccc(NC(=O)[C@H](CC(N)=O)NC(=O)c3ccc(NC(=O)c4ccc(C#N)s4)cc3)cc2)ccc(C(=O)Nc2ccc(C(=O)O)cc2)c1O | – | DSM30008 | – | – | 0.125 µg/mL |
| CN(C)Cc1ccc2c(N(C)C)c3c(c(O)c2c1)C(=O)C1=C(O)[C@]2(O)C(=O)C(C(N)=O)=C(O)[C@@H](N(C)C)[C@@H]2C[C@@H]1C3 | broth dilution | ATCC19606 | – | – | 1 µg/mL |
| O=C(O)c1ccc(-n2cc(/C=N/Nc3ccc(Br)cc3)c(-c3cccc(F)c3)n2)cc1 | – | ATCCBAA1605 | – | – | 6.25 µg/mL |
| CCCCCCC/C=C/C(=O)N1C(=O)/C(=C(\O)CCCC)C(=O)C1CC(C)C (stereo not drawn) | – | ATCC19606 | – | – | 200 µg/mL |
| N=C(N)c1ccc(OCCCCCOc2ccc(C(=N)N)cc2)cc1 | broth dilution | ATCC17978 | – | – | > 200 µg/mL |
| CCCCCCC/C=C/C(=O)N1C(=O)/C(=C(\O)c2ccccc2)C(=O)C1CC(C)C (stereo not drawn) | – | ATCC19606 | – | – | > 200 µg/mL |
| O=C(CCCCCCCC[P+](c1ccccc1)(c1ccccc1)c1ccccc1)Nc1cc(O)c(O)c(O)c1.[Br-] | broth dilution | ATCC19606 | 18 h | – | > 32 µg/mL |
| O=C(O)c1ccc(-n2cc(/C=N/Nc3cccc(Br)c3)c(-c3ccc(F)cc3)n2)cc1 | – | ATCCBAA1605 | – | – | 12.5 µg/mL |
| O=C(CCc1ccc(O)c(O)c1)NCCCCCCCC[P+](c1ccccc1)(c1ccccc1)c1ccccc1.[Br-] | broth dilution | ATCC19606 | 18 h | – | > 32 µg/mL |

| Structure (SMILES) | technique | strain | time | setting | MIC |
| --- | --- | --- | --- | --- | --- |
| NC[C@H]1O[C@H](O[C@H]2[C@H](O)[C@@H](O[C@H]3O[C@H](CO)[C@@H](O)[C@H](N)[C@H]3O)[C@H](N)C[C@@H]2N)[C@H](N)C[C@@H]1O | – | – | – | – | 1 µg/mL |
| CC(C)CCNc1nc(Cl)c2c(c1O)C(=O)C1=C(O)[C@]3(O)C(=O)C(C(N)=O)=C(O)[C@@H](N(C)C)[C@@H]3C[C@@H]1C2.Cl.Cl.Cl | broth dilution | ATCC19606 | – | – | 4 µg/mL |
| CCCCCCC/C=C/C(=O)N1C(=O)/C(=C(\O)c2ccc(OCOCCOC)cc2)C(=O)C1CC(C)C (stereo not drawn) | – | ATCC19606 | – | – | 200 µg/mL |
| CN(C)[C@@H]1C(O)=C(C(N)=O)C(=O)[C@@]2(O)C(O)=C3C(=O)c4c(O)c(-c5ccccc5)nc(Cl)c4C[C@H]3C[C@@H]12.Cl | broth dilution | ATCC19606 | – | – | 16 µg/mL |
| CC(NCCCCOc1ccc(Cl)c(Cl)c1)c1cc2cc(Br)ccc2[nH]1 (stereo not drawn) | broth dilution | ATCC19606 | – | – | 32 µg/mL |
| CN(C)c1cc(CNCC(C)(C)C)c(O)c2c1C[C@H]1C[C@H]3[C@H](N(C)C)C(O)=C(C(N)=O)C(=O)[C@@]3(O)C(O)=C1C2=O | broth dilution | ATCC19606 | – | – | 1 µg/mL |
| C[C@@H](O)[C@H]1C(=O)N2C(C(=O)O)=C(S[C@@H]3CN[C@H](C(=O)N(C)C)C3)[C@H](C)[C@H]12 | – | – | – | clinical isolate | 128 µg/mL |
| NC[C@H]1O[C@H](O[C@H]2[C@H](O)[C@@H](O[C@H]3O[C@H](CO)[C@@H](O)[C@H](N)[C@H]3O)[C@H](N)C[C@@H]2N)[C@H](N)C[C@@H]1O | broth dilution | – | – | – | 2.6 µM |
| O=C(O)c1ccc(-n2cc(/C=N/Nc3ccc(Br)cc3)c(-c3ccc4ccccc4c3)n2)cc1 | – | ATCCBAA1605 | – | – | 12.5 µg/mL |
| CN[C@@H]1[C@@H](O)[C@@H](O[C@@H]2[C@@H](O)[C@H](O[C@H]3OC(CNCCO)=CC[C@H]3N)[C@@H](N)C[C@H]2NC(=O)[C@@H](O)CCN)OC[C@]1(C)O | – | – | – | – | 2 µg/mL |
| CN(C)[C@@H]1C(O)=C(C(N)=O)C(=O)[C@@]2(O)C(O)=C3C(=O)c4c(cc5ccc(-c6ccccc6)cc5c4O)C[C@H]3C[C@@H]12 | broth dilution | ATCC19606 | – | – | 32 µg/mL |
| CC1(C)S[C@@H]2[C@H](NC(=O)C(C(=O)O)c3ccccc3)C(=O)N2[C@H]1C(=O)O (stereo partly drawn) | broth dilution | – | – | – | 44.3 µM |
| CNC(C)C1CCC(N)C(OC2C(N)CC(N)C(OC3OCC(C)(O)C(NC)C3O)C2O)O1 (stereo not drawn) | broth dilution | ATCC19606 | – | – | 0.5 µg/mL |
| NC1CCCCc2c1[nH]c1ccc(Cl)c(Cl)c21 (stereo not drawn) | broth dilution | ATCC19606 | – | – | 16 µg/mL |
| C/C(=C\c1ccc(O)cc1)C(=O)Nc1ccc(C(=O)N[C@@H](CC(N)=O)C(=O)Nc2ccc(C(=O)Nc3ccc(C(=O)Nc4ccc(C(=O)O)cc4)c(O)c3OC(C)C)cc2)cc1 | – | DSM30008 | – | – | 0.25 µg/mL |
| CN(C)[C@@H]1C(O)=C(C(N)=O)C(=O)[C@@]2(O)C(O)=C3C(=O)c4c(c(F)c5ccc(CNC6CC6)cc5c4O)C[C@H]3C[C@@H]12 | broth dilution | ATCC19606 | – | – | 1 µg/mL |
| N=C(N)c1ccc(OCc2ccc(-c3ccccc3)cc2COc2ccc(C(=N)N)cc2)cc1 | broth dilution | ATCC17978 | – | – | > 200 µg/mL |
| CCCCCCC/C=C/C(=O)N1C(=O)/C(=C(/C)O)C(=O)C1Cc1ccc(OC(C)(C)C)cc1 (stereo not drawn) | – | ATCC19606 | – | – | > 200 µg/mL |
| CN(C)c1nc(NC(=O)CNC(C)(C)C)c(O)c2c1C[C@H]1C[C@H]3[C@H](N(C)C)C(O)=C(C(N)=O)C(=O)[C@@]3(O)C(O)=C1C2=O.Cl | broth dilution | ATCC19606 | – | – | > 32 µg/mL |
